PKA-R1A act: activators of PKA-R1A complex | activation, % at 11.4 µM | PKA-R1A dissociation, Cy5-IP20 fluorescence polarization; scaled: DMSO 0%, 113 µM cGMP 100% | P00514+P68181 | 340,000 tested, 0.083% active | AID 504707;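 active = percent activation above the mean of all tested compounds plus 3 SD, cut at about 19% in these data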;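 note: higher means more PKAc released from R1A so a rise in polarization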
S100A4 inh HTS: blocks human S100A4 binding to myosin IIA peptide. P26447. inhibition, % at 10.7 µM. S100A4/TAMRA-MyoIIA peptide fluorescence polarization. 360,000 tested, 0.14% active. AID 652163;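 active = mean inhibition of at least 70% across replicates, with every replicate also reaching that level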
Target sequence (P26447 whole entry, looked up): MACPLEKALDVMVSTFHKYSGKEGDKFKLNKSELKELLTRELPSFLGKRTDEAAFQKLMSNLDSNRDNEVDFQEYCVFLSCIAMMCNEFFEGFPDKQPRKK
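System – human S100A4 monomer protein, biochemical binding assay · Buffer or medium – Calcium-containing HEPES buffer, pH 7.2 · Timing – 5 min between mix addition and reading · Also added – TAMRA-labelled myosin IIA heavy-chain peptide probe, 5 nM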
CRFBP-R2 block: CRF-BP/CRF-R2 complex antagonism; HEK293 CRF-R2/CRF-BP, CRF-induced calcium fluorescence; AID 588475; inhibition, % at 11.8 µM; 350,000 tested, 0.59% active;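 active = inhibition of the ligand-induced calcium signal above about 50% at the single tested concentration, limit read from the data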
SIRT5 inh: inhibitors of human sirtuin-5 desuccinylase. Purified SirT5, succinyl-peptide AMC, trypsin-coupled fluorescence. inhibition, % at 15 µM. Q9NXA8. AID 652115. 330,000 tested, 1.1% active; in the data active = inhibition above about 15%
Target sequence (Q9NXA8 whole entry, looked up): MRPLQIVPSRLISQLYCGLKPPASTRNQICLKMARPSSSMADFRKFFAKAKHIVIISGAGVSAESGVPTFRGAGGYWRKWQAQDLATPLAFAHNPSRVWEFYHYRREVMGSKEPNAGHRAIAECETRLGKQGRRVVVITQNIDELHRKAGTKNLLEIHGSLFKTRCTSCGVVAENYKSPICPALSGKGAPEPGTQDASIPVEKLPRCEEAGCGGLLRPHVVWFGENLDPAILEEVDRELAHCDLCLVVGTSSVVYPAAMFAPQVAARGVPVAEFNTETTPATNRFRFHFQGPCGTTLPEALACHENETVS
PKA-R2B activ: activators of human PKA-R2B complex | P22694+P31323 | 340,000 tested, 0.079% active | activation, % at 11.4 µM | PKA-R2B holoenzyme dissociation, Cy5-IP20 fluorescence polarization; R2B truncated from residue 108, S112A mutant; 0% DMSO only, 100% 113 µM cGMP;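 active = activation above a cutoff set at the mean over all compounds plus 3 SD, cut at about 18% in these data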;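 note: higher means more holoenzyme dissociation and a rise in polarization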
Numbers without * were called inactive; . = no result shown. A selection: hits, their analogues and other compounds. The true share with any hit is near 1.5%.

SMILES	PKA-R1A act	S100A4 inh HTS	CRFBP-R2 block	SIRT5 inh	PKA-R2B activ
CC(C)NC(=O)Nc1ccc2c(c1)C(=O)N([C@@H](C)CO)C[C@H](C)[C@H](CN(C)C(=O)c1ccncc1)OCCCC[C@H](C)O2	.	96.1*	.	5.0	.
C[C@@H]1CN([C@H](C)CO)C(=O)c2cc(-c3cccc(C(=O)N(C)C)c3)cnc2O[C@H]1CN(C)S(=O)(=O)c1ccccc1	.	5.7	.	-0.8	.
Cc1noc(C)c1NC(=O)Nc1ccc2c(c1)C(=O)N([C@@H](C)CO)C[C@H](C)[C@@H](CN(C)Cc1ccc(Cl)c(Cl)c1)OCCCC[C@H](C)O2	.	2.4	.	15.4*	.
Cc1ccc(S(=O)(=O)N2CCCCC2)cc1C(=O)N(CCc1ccccc1)Cc1ccccc1	3.3	-22.8	67.0*	-5.7	-4.3
C[C@H](CO)N1C[C@H](C)[C@H](CN(C)Cc2ccncc2)Oc2ccc(N(C)C)cc2CC1=O	.	-1.9	.	3.7	.
NC(=O)c1ccc(NCc2ccco2)c([N+](=O)[O-])c1	-17.6	.	71.0*	.	-6.6
CCN(CC)C(=O)c1cccc(NC(=O)c2ccc3c(=O)n4c(nc3c2)CCC4)c1	0.7	0.3	7.6	-2.1	4.6
COc1ccc(CN(C)C[C@@H]2Oc3ccc(NC(=O)Nc4ccc(OC)cc4)cc3C(=O)N([C@@H](C)CO)C[C@H]2C)cc1	.	-11.4	.	19.2*	.
COc1ccc(NC(=O)Nc2ccc3c(c2)C(=O)N([C@@H](C)CO)C[C@@H](C)[C@@H](CN(C)Cc2ccc(C(F)(F)F)cc2)OCCCC[C@@H](C)O3)cc1	.	8.2	.	16.9*	.
CO[C@H]1CN(C)C(=O)c2cc(NS(C)(=O)=O)ccc2OC[C@H](C)N(CC2CC2)C[C@@H]1C	.	-0.8	.	-4.0	.
C[C@@H]1CN([C@H](C)CO)C(=O)c2cc(NS(=O)(=O)c3ccc(Cl)cc3)ccc2O[C@H]1CN(C)Cc1ccc2c(c1)OCO2	.	-2.7	.	19.7*	.
Nc1c(C(=O)NCc2cccnc2)sc(=S)n1-c1ccccc1	-0.6	.	-20.1	.	-1.6
O=C(C[C@@H]1CC[C@H]2[C@@H](COC[C@@H](O)CN2S(=O)(=O)c2ccc(Cl)cc2)O1)NCCN1CCCC1	.	2.4	.	-0.1	.
Cc1ccc(N(C(=O)c2csnn2)C(C(=O)NC2CCCCC2)c2ccco2)cc1 (stereo not drawn)	-5.7	1.4	10.3	79.1*	-3.3
O=C(COc1ccc2ccccc2c1)N1CCN(C(=O)c2ccc([N+](=O)[O-])cc2)CC1	3.1	8.1	72.5*	-3.5	-0.4
CC12CCC(C/C1=N/NC(=O)Nc1ccccc1)C2(C)C (stereo not drawn)	-1.5	-3.3	-59.2	-8.2	-0.3
CCOc1ccc(CCNC(=O)COc2cc(=O)n(C)c3ccccc23)cc1OCC	-7.0	21.3	5.2	6.0	-9.7
C[C@@H]1CN([C@H](C)CO)C(=O)c2c(c3ccccc3n2C)-c2ccccc2CO[C@H]1CN(C)Cc1cccc2c1OCCCO2	.	-7.2	.	23.1*	.
O=C(C[C@H]1C[C@H]2c3cc(NC(=O)Nc4ccccc4F)ccc3O[C@H]2[C@@H](CO)O1)NCc1ccncc1	.	-3.7	.	16.1*	.
Cc1ccccc1S(=O)(=O)N1CC(=O)N2[C@H](CO)[C@H](c3ccc(C#CCN(C)C)cc3)[C@@H]2C1	.	1.4	.	0.2	.
O=C(C[C@@H]1C[C@H]2c3cc(NC(=O)CC4CC4)ccc3O[C@H]2[C@@H](CO)O1)NCCN1CCCCC1	.	-0.1	.	0.7	.
CC(C)NC(=O)N(C)C[C@H]1Oc2ncc(C#CC3CC3)cc2C(=O)N([C@H](C)CO)C[C@H]1C	.	17.6	.	-3.6	.
Cc1nn(C)cc1NC(=O)C[C@H]1CC[C@@H]2[C@H](COc3ccc(NC(=O)Nc4cccc(Cl)c4)cc3C(=O)N2C)O1	.	1.1	.	-8.2	.
Cc1ccc(-c2cnc3c(c2)C(=O)N([C@@H](C)CO)C[C@H](C)[C@@H](CN(C)C(=O)c2cccnc2)O3)cc1	.	11.2	.	25.8*	.
CCN(C[C@H]1[C@H](c2ccccc2)[C@H](CO)N1C(C)=O)C(=O)c1ccccn1	.	103.5*	.	9.5	.
SMILES	PKA-R1A act	S100A4 inh HTS	CRFBP-R2 block	SIRT5 inh	PKA-R2B activ
COc1ccc(C(C)=O)cc1CSc1nnc(Nc2c(C)cccc2C)s1	1.9	-1.9	-25.0	20.6*	2.4
C[C@@H]1CCCCO[C@H](CN(C)C(=O)C2CCCCC2)[C@H](C)CN([C@H](C)CO)C(=O)c2cc(NC(=O)NC3CCCCC3)ccc2O1	.	2.2	.	2.9	.
Cc1ccc(S(=O)(=O)N(C)C[C@@H]2OCCCC[C@H](C)Oc3ccc(NS(=O)(=O)c4ccc(Cl)cc4)cc3C(=O)N([C@H](C)CO)C[C@H]2C)cc1	.	1.2	.	20.7*	.
Cc1ncsc1C(=O)N1CCCC(C(=O)c2ccc3ccccc3c2)C1 (stereo not drawn)	-5.6	-9.6	60.2*	2.3	-1.0
O=C(c1cccnc1)N1C[C@H]2[C@@H](c3ccccc31)[C@@H](CO)N2C(=O)Nc1ccccc1	.	6.6	.	-2.9	.
COc1cccc(C(=O)Oc2ccc(N3C(=O)CCC3=O)c(C)c2)c1	-1.2	1.3	9.2	15.6*	1.5
O=C(Nc1nnc(S(=O)(=O)N2CCCC2)s1)c1ccccc1Cl	-0.4	0.9	4.9	0.4	5.2
COc1ccc(NC(=O)Nc2ccc3c(c2)C(=O)N([C@H](C)CO)C[C@@H](C)[C@@H](CN(C)Cc2ccccc2)OCCCC[C@H](C)O3)cc1	.	5.8	.	21.4*	.
O=C(NC1=C(Nc2ccc(Cl)cc2)C(=O)c2ccccc2C1=O)c1ccccc1	3.3	-1.6	-27.0	-0.3	2.9
CCS(=O)(=O)c1ncc(Cl)c(C(=O)Nc2ccc(C)cc2)n1	-13.6	-2.7	21.8	2.4	-4.8
O=C(C[C@H]1CC[C@H]2[C@@H](COC[C@H](O)CN2Cc2ccc(F)cc2)O1)N1CCc2ccccc2C1	.	4.7	.	1.7	.
O=C(c1cccc(F)c1)N1CC2(C1)[C@H](c1ccccc1)[C@@H](CO)N2C(=O)C1CCCC1	.	-9.0	.	-2.5	.
CCOC(=O)c1ccccc1NC(=O)c1ccc2c(SCC(=O)O)c3c(nc2c1)CCCC3	0.2	-5.1	-3.0	22.3*	-5.4
CC(C)C#Cc1cnc2c(c1)C(=O)N([C@@H](C)CO)C[C@H](C)[C@H](CN(C)C(=O)c1ccccc1)O2	.	5.4	.	16.7*	.
C[C@H](CO)N1C[C@H](C)[C@@H](CN(C)S(=O)(=O)c2ccc(Cl)cc2)Oc2ccc(NC(=O)Nc3ccccc3)cc2CC1=O	.	-23.9	.	8.0	.
C/C=C/c1ccc2c(c1)O[C@H](CN(C)Cc1ccccc1)[C@H](C)CN([C@H](C)CO)S2(=O)=O	.	10.0	.	-0.3	.
Cc1cc(C(=O)Nc2ccc3c(c2)C(=O)N(C)[C@@H]2CC[C@H](CC(=O)N[C@H](C)c4ccccc4)O[C@@H]2CO3)no1	.	8.7	.	.	.
O=C1/C(=C/C=C/c2ccco2)SC(=S)N1NS(=O)(=O)c1ccccc1	-9.5	-12.3	8.9	43.2*	-8.4
COc1cc(Cl)c(C)cc1NC(=O)c1ccc2c(SCC(=O)O)c3c(nc2c1)CCCC3	2.6	-6.2	4.7	-2.2	12.3
CC(C)NC(=O)N(C)C[C@@H]1OCCCC[C@@H](C)Oc2ccc(NC(=O)Cc3ccccc3)cc2C(=O)N([C@@H](C)CO)C[C@H]1C	.	-0.5	.	0.7	.
COCC(=O)NC[C@H]1N[C@H](CO)[C@H]1c1ccc(C2=CCCCC2)cc1	.	3.5	.	36.8*	.
Cc1cc(OCc2nnc(SC(C)C(=O)O)n2Cc2ccccc2)ccc1Cl (stereo not drawn)	.	14.7	9.7	23.7*	.

Compound activity: PubChem BioAssay, several laboratories
